In data set [1] the test system is A549. The experiment in a line: Induction of apoptosis in human A549 cells assessed as cleavage of caspase-8 at 5 uM after 36 hrs by Western blotting. In kind it is functional, cell-based. Background: A western blot detects proteins with antibodies after separation by electrophoresis.
Data set [2] concerns A549. The experiment in a line: Induction of apoptosis in human A549 cells assessed as increase of Bak protein level at 5 uM after 36 hrs by Western blotting. In kind it is functional, cell-based. An outline of the steps: (§1)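 A549 cells exposed 0-10 μM or 0.1% DMSO for 36 h; lysed in SDS sample buffer, boiled, SDS-PAGE, PVDF transfer, blocked in 5% milk PBST, primary antibody overnight, HRP secondary with chemiluminescence. Probed for pro-caspase 3, pro-caspase 9, PARP, Bcl-2, Bax, Bak, actin. One of three repeats shown.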

In data set [3] the test system is A549. The experiment in a line: Induction of autophagy in human A549 cells assessed as acridine orange stain incorporation at 5 uM after 24 hrs by fluorescence microscopic analysis. Type of data set: functional, cell-based.
Data set [4] concerns A549. The experiment in a line: Cytotoxicity against human A549 cells after 48 hrs by alamar blue assay. In kind it is functional, cell-based. Conditions: A549, 48 h. For orientation: Alamar Blue is a resazurin reagent that responds to reducing activity.
Data set [5] relates to A549. The experiment in a line: Induction of apoptosis in human A549 cells assessed as increase of Bax protein level at 5 uM after 36 hrs by Western blotting. In kind it is functional, cell-based. In outline:
as §1

The test system of data set [6] is A549. The experiment in a line: Induction of apoptosis in human A549 cells assessed as decrease of procaspase-9 level after 36 hrs by Western blotting. In kind it is functional, cell-based. In outline:
as §1

The subject of data set [7] is A549. The experiment in a line: Induction of apoptosis in human A549 cells assessed as increase in DNA breaks at 5 uM after 24 hrs by flow cytometry based TUNEL assay. Type of data set: functional. In outline:
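A549 cells exposed to 5 μM for various times. 5 × 10^5 cells fixed in 1% paraformaldehyde and 70% ethanol, TdT reaction with DIG-dUTP 30 min at 37 °C, anti-DIG-fluorescein 30 min in the dark, then PI (5 μg/mL) plus RNase A (100 μg/mL) 30 min; fluorescence by flow cytometry. One of three repeats shown.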
In general terms: Flow cytometry measures light scatter and fluorescence of single cells or particles in a stream.

A short description of data set [8]: Cytotoxicity against human BEAS2B cells uo to 80 uM after 48 hrs by alamar blue assay. As to conditions: beas-2b. Type of data set: cell-based. In outline:
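Beas-2b cells seeded at 5000/well in RPMI 1640 + 10% FBS, 24 h at 37 °C, 5% CO2; then treated 0-80 μM in triplicate per concentration, 0.1% DMSO final, 48 h. Viability read by Alamar Blue per manufacturer's protocol; mean ± SE of three separate experiments.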

The test system of data set [9] is A549. The data set can be described thus: Induction of apoptosis in human A549 cells assessed as blockade of sub-G1 phase increase at 5 uM after 36 hrs using propidium iodide staining by flow cytometry in presence of N-acetyl-cysteine. Type of data set: functional, cell-based. In outline: (§2)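 Ethanol-fixed cells stained with RNase (200 μg/mL) and PI (10 μg/mL) 30 min; sub-G1 population by flow cytometry on ≥10 000 cells; mean ± SE of three experiments.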

For data set [10], the system named is A549. The data set can be described thus: Induction of apoptosis in human A549 cells assessed as loss of mitochondria membrane potential at 5 uM after up to 48 hrs using 3,3'-diethyloxacarbocyanine iodide staining by flow cytometry. In kind it is functional, cell-based. An outline of the steps: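 A549 cells treated with 5 μM or 0.1% DMSO for indicated times; 5 × 10^5 cells stained with 50 nM DiOC2(3), 15 min, 37 °C, dark, washed in cold PBS. Flow cytometry, excitation 488 nm, emission 525 nm (FL-1); low-uptake cells scored as mitochondrial damage against untreated controls. One of three repeats shown.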

Data set [11] has as its system A549. The data set can be described thus: Induction of apoptosis in human A549 cells assessed as blockade of sub-G1 phase increase at 5 uM after 36 hrs using propidium iodide staining by flow cytometry in presence of Z-VAD-fmk. Type of data set: functional, cell-based. An outline of the steps: as §2
Data set [12] relates to A549. The experiment in a line: Cell cycle arrest in human A549 cells assessed as accumulation at sub-G1 phase after 48 hrs using propidium iodide staining by flow cytometry. In kind it is functional, cell-based. In outline:
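A549 cells treated 0-5 μM (0.31-5 μM) or 0.1% DMSO vehicle for 48 h. 5 × 10^5 cells fixed in 70% ethanol on ice ≥2 h, stained with RNase (200 μg/mL) and PI (10 μg/mL) 30 min at room temperature; sub-G1 fraction by flow cytometry, ≥10 000 cells per sample; mean ± SE of three experiments.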

For data set [13], the system named is A549. The experiment in a line: Induction of apoptosis in human A549 cells assessed as reduction of Bcl-2 protein level at 5 uM after 36 hrs by Western blotting. In kind it is functional, cell-based. An outline of the steps:
as §1

Data set [14] relates to A549. The experiment in a line: Induction of apoptosis in human A549 cells assessed as blockade of sub-G1 phase increase at 5 uM after 36 hrs using propidium iodide staining by flow cytometry in presence of 4,4'-diisothiocyano- 2,2'-stilbenedisulfonic acid. Type of data set: functional, cell-based. In outline:
as §2

The subject of data set [15] is A549. The data set can be described thus: Induction of apoptosis in human A549 cells assessed as decrease of procaspase-3 level after 36 hrs by Western blotting. In kind it is functional, cell-based. In outline:
as §1

The subject of data set [16] is A549. The data set can be described thus: Induction of apoptosis in human A549 cells assessed as cleavage of PARP at 5 uM after 36 hrs by Western blotting. In kind it is functional, cell-based.
Data set [17] concerns A549. The data set can be described thus: Induction of apoptosis in human A549 cells assessed as loss of mitochondrial cytochrome c at 5 uM after up to 48 hrs by Western blotting. In kind it is functional, cell-based. An outline of the steps:
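A549 cells treated 5 μM or 0.1% DMSO for 36 or 48 h. Cells homogenized in sucrose/HEPES buffer A on ice, then spun at 750g twice and 10000g for 60 min at 4 °C; pellet taken as mitochondrial fraction, supernatant as cytosolic. Cytochrome c in each fraction by Western blot. One of three repeats shown.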

Data set [18] has as its system Mus musculus. The experiment in a line: Toxicity in human A549 cells xenografted BALB/c nude mouse assessed as change in body weight at 3 mg/kg, sc qd for 5 days. Type of data set: organism-based. Also on record: dose 3 mg/kg, route subcutaneous. Conditions: in vivo, 120 h. An outline of the steps: (§3)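 Xenograft setting: female athymic BALB/c nu/nu mice bearing sc A549 tumors (80-120 mm3 at day 0), six per group, daily sc dosing days 0-4 in 20% Tween 80 in saline; vehicle controls. Body weight recorded three times weekly up to days 21-28. Brain, liver and kidney fixed in 4% formalin, paraffin-embedded and sectioned for histology.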

Data set [19] has as its system Mus musculus. The data set can be described thus: Toxicity in human A549 cells xenografted BALB/c nude mouse assessed as histological changes in brain at 3 mg/kg, sc qd for 5 days. Details: dose 3 mg/kg, route subcutaneous. Conditions: in vivo, 120 h. In kind it is organism-based. An outline of the steps:
as §3

For data set [20], the system named is A549. The data set can be described thus: Induction of apoptosis in human A549 cells assessed as increase of p53 protein level at 5 uM after 8 hrs by Western blotting. Type of data set: functional, cell-based. An outline of the steps:
(§4)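 A549 cells given 5 μM or 0.1% DMSO for 0-16 h; SDS lysates run on SDS-PAGE, transferred to PVDF, blocked in 5% milk PBST, primary antibody overnight, HRP secondary and chemiluminescence. p53, p21 and actin probed; one of three repeats shown.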

Data set [21] deals with A549. The data set can be described thus: Antitumor activity against human A549 cells xenografted in BALB/c nude mouse assessed as inhibition of tumor growth at 3 mg/kg, sc qd for 5 days. Type of data set: functional, organism-based. Details: dose 3 mg/kg. In outline: (§5)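 Female athymic BALB/c nu/nu mice, 6-8 weeks, 18-22 g; 1 × 10^7 A549 cells implanted sc on back. At 80-120 mm3 tumors, randomized (six per group, day 0); daily sc dosing days 0-4 in 20% Tween 80/saline, >1.5 cm from tumor; vehicle controls. Tumor L and W measured to day 21-28; TV = (L × W2)/2, RTV = TVn/TV0. Activated caspase-3 immunohistochemistry on formalin-fixed paraffin tumor sections (day 28 after inoculation).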

Data set [22] relates to Mus musculus. The experiment in a line: Toxicity in human A549 cells xenografted BALB/c nude mouse assessed as histological changes in liver at 3 mg/kg, sc qd for 5 days. Also on record: dose 3 mg/kg, route subcutaneous. In kind it is organism-based. As to conditions: in vivo, 120 h. In outline:
as §3

In data set [23] the test system is Mus musculus. The data set can be described thus: Toxicity in human A549 cells xenografted BALB/c nude mouse assessed as histological changes in kidney at 3 mg/kg, sc qd for 5 days. Conditions: in vivo, 120 h. Details: dose 3 mg/kg, route subcutaneous. Type of data set: organism-based. In outline:
as §3

The subject of data set [24] is A549. The experiment in a line: Antitumor activity against human A549 cells xenografted in BALB/c nude mouse assessed as increase in activated caspase-3 protein expression in tumor at 3 mg/kg, sc qd for 5 days by immunohistochemistry. Type of data set: functional, organism-based. Also on record: dose 3 mg/kg. An outline of the steps:
as §5

Data set [25] concerns A549. The experiment in a line: Induction of apoptosis in human A549 cells assessed as increase of p53 protein level at 5 uM after 2 hrs by Western blotting. Type of data set: functional, cell-based. In outline:
as §4

The record followed here is ChEMBL document CHEMBL1269005, “Synthesis and biological evaluation of polyenylpyrrole derivatives as anticancer agents acting through caspases-dependent apoptosis” (J Med Chem, 2010).

pIC50: −log10 of the molar value. Calls of active or inactive are those of the source. No cut-off for these calls is given here. Some results are limits rather than exact numbers.

In the case of `COc1cc(/C=C/C=C/C=C/C=C/c2[nH]ccc2Cl)oc(=O)c1` [AUXARCONJUGATIN B], the result in [1], in data set [3], in data set [5], in data set [9] and in [14] was inactive. Further, the outcome in [2], in [10], in data set [11], in data set [13], in [16] and in data set [17] was Active. The molecule further showed a pIC50 in [4] of 6.22. Also, the Activity entry in [6] is “Dose-dependent effect”; in data set [7] it was 42%; in [8], “Non-toxic”; in [12] it was “Dose-dependent effect”; in data set [15], “Dose-dependent effect”.
In the case of `C/C=C/C=C/C=C/C=C/c1cc(OC)c(C)c(=O)o1`, the negative-log IC50 (pIC50) in data set [4] is < 4.70.
Still for that read-out and setting: then `COc1cc(/C(C)=C/C=C/C=C/C=C/c2[nH]ccc2Cl)oc(=O)c1`, with 5.60; and `COc1cc(/C=C/C=C/C=C/C=C/c2sccc2Cl)oc(=O)c1`, with < 4.70; and `COc1cc(/C=C/C=C/C=C/C=C/c2ccccc2Cl)oc(=O)c1C`, with < 4.70.
The same measure, in the same setting: the value for `COc1cc(/C=C/C=C/C=C/C=C/c2cccc(Cl)c2)oc(=O)c1C` was < 4.70; that for `COc1cc(/C=C/C=C/C=C/C=C/c2[nH]ccc2Cl)oc(=O)c1C` [AUXARCONJUGATIN A] was 5.92; that for `CC\C(=C/C=C/C=C/C=C/c1[nH]ccc1Cl)c1cc(OC)c(C)c(=O)o1` was 5.25.
`COc1cc(/C(C)=C/C=C/C=C/C=C/c2[nH]ccc2Cl)oc(=O)c1C`: the negative-log IC50 (pIC50) in data set [4] is 5.28.
On the same count and under the same terms, then `O=c1cc(O)cc(/C=C/C=C/C=C/C=C/c2[nH]ccc2Cl)o1`, with < 4.70.
On the same count and under the same terms, the value for `Cc1c(O)cc(/C=C/C=C/C=C/C=C/c2[nH]ccc2Cl)oc1=O` was < 4.70; that for `COc1cc(/C=C/C=C/C=C/C=C/c2c(Cl)ccn2S(C)(=O)=O)oc(=O)c1C` was < 4.70; that for `CCCCc1c(OC)cc(/C=C/C=C/C=C/C=C/c2[nH]ccc2Cl)oc1=O` was 5.30.
Consider `CCCCc1c(OC)cc(/C(C)=C/C=C/C=C/C=C/c2[nH]ccc2Cl)oc1=O`, for which the result in data set [1], in data set [3], in data set [5], in [9] and in [14] was inactive. Moreover, the outcome in [2], in data set [20], in data set [10], in data set [11], in data set [21] and in data set [13] was Active. For the same molecule, the outcome in [24], in data set [25], in data set [16] and in [17] was Active. Further, the Activity entry in data set [18] is “Non-toxic”; in data set [19] it was “Non-toxic”; in data set [6] it was “Dose-dependent effect”; in data set [7], 47%; in data set [8], “Non-toxic”; in data set [22] it was “Non-toxic”. The figures for the Activity result in [12], in [23] and in [15] were “Dose-dependent effect”, “Non-toxic” and “Dose-dependent effect”, respectively. This molecule showed a pIC50 in [4] of 8.00.
Consider `COc1cc(/C=C/C=C/C=C/C=C/c2sccc2Cl)oc(=O)c1C`, for which, in data set [4], the pIC50 was < 4.70.

The pIC50 is the IC50 on a negative log10 scale, so that one unit is a factor of ten.
